In ChEMBL document CHEMBL4382192, “Discovery of a potent dual ALK and EGFR T790M inhibitor” (Eur J Med Chem, 2017):

How the values were obtained:
BaF3 = assay: Antiproliferative activity against mouse BAF3 cells assessed as reduction in cell viability after 72 hrs by MTS assay; assay type: cell-based; settings: BaF3, 72 h
[1] = Metabolic stability in human liver microsomes assessed as parent compound remaining at 1 uM after 30 mins in presence of NADPH by LC/MS/MS analysis; assay type: ADME, Microsome; settings: read-out: Stability
Procedure, shortened: (§1)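 Compound at 1 μM final with 0.5 mg/mL microsomal protein in 100 mM phosphate buffer pH 7.4 at 37 °C, started by adding an NADPH-regenerating system. Reactions were quenched with cold acetonitrile at 0 and 30 min and spun down. Supernatant was analysed by LC-MS/MS. The 0-min sample, quenched before NADPH addition, was set as 100%, and percent parent remaining came from peak areas.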

[2] = Metabolic stability in dog liver microsomes assessed as parent compound remaining at 1 uM after 30 mins in presence of NADPH by LC/MS/MS analysis; assay type: ADME, Canis lupus familiaris, Microsome; settings: read-out: Stability; procedure, shortened: as §1
[3] = Metabolic stability in rat liver microsomes assessed as parent compound remaining at 1 uM after 30 mins in presence of NADPH by LC/MS/MS analysis; assay type: ADME, Microsome; settings: read-out: Stability; procedure, shortened: as §1
[4] = Metabolic stability in mouse liver microsomes assessed as parent compound remaining at 1 uM after 30 mins in presence of NADPH by LC/MS/MS analysis; assay type: ADME, Microsome; settings: read-out: Stability; procedure, shortened: as §1
CYP1A2 = target: T1, CYP1A2 (Homo sapiens, UniProt P05177); assay: Residual activity of CYP1A2 in human liver microsomes at 10 uM using phenacetin O-deethylase as substrate preincubated for 5 mins followed by NADPH addition measured after 15 mins by LC/MS/MS analysis relative to control; settings: probe phenacetin (O-deethylation)
T1 sequence (P05177 whole entry): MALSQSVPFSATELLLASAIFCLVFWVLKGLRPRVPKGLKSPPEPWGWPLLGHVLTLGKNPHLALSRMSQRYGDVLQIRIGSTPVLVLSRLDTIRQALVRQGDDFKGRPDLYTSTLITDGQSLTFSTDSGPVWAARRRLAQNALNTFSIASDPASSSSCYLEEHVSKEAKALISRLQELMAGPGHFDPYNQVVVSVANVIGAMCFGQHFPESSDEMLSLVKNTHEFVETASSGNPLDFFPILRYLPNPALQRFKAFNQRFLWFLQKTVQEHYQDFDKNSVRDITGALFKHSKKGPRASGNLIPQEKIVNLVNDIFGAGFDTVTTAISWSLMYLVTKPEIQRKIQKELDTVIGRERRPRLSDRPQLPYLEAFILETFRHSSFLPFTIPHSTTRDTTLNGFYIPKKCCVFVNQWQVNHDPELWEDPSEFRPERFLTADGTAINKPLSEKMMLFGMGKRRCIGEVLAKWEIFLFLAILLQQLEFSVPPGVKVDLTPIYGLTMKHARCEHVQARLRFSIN

CYP3A4 = CYP3A4 (Homo sapiens, UniProt P08684); assay: Residual activity of CYP3A4 in human liver microsomes at 10 uM using midazolam 1-hydroxylase as substrate preincubated for 5 mins followed by NADPH addition measured after 15 mins by LC/MS/MS analysis relative to control; settings: probe midazolam (1-hydroxylation)
CYP2C9 = CYP2C9 (Homo sapiens, UniProt P11712); assay: Residual activity of CYP2C9 in human liver microsomes at 10 uM using tolbutamide 4-hydroxylase as substrate preincubated for 5 mins followed by NADPH addition measured after 15 mins by LC/MS/MS analysis relative to control; settings: probe tolbutamide (4-hydroxylation)
CYP2C19 = CYP2C19 (Homo sapiens, UniProt P33261); assay: Residual activity of CYP2C19 in human liver microsomes at 10 uM using S-mephenytoin 4-hydroxylase as substrate preincubated for 5 mins followed by NADPH addition measured after 15 mins by LC/MS/MS analysis relative to control; settings: probe S-mephenytoin (4-hydroxylation)
CYP2D6 = CYP2D6 (Homo sapiens, UniProt P10635); assay: Residual activity of CYP2D6 in human liver microsomes at 10 uM using dextromethorphan O-demethylase as substrate preincubated for 5 mins followed by NADPH addition measured after 15 mins by LC/MS/MS analysis relative to control; settings: probe dextromethorphan (O-demethylation)
[5] = target: ALK tyrosine kinase receptor (Homo sapiens, UniProt Q9UM73); assay: Inhibition of GST-tagged human ALK cytoplasmic domain (1058 to 1620 residues) expressed in baculovirus expression system using Poly G:T (4:1) as substrate after 30 mins by Z-LYTE assay
ALK tyrosine kinase receptor, sequence (Q9UM73 whole entry, the tested form may be a part): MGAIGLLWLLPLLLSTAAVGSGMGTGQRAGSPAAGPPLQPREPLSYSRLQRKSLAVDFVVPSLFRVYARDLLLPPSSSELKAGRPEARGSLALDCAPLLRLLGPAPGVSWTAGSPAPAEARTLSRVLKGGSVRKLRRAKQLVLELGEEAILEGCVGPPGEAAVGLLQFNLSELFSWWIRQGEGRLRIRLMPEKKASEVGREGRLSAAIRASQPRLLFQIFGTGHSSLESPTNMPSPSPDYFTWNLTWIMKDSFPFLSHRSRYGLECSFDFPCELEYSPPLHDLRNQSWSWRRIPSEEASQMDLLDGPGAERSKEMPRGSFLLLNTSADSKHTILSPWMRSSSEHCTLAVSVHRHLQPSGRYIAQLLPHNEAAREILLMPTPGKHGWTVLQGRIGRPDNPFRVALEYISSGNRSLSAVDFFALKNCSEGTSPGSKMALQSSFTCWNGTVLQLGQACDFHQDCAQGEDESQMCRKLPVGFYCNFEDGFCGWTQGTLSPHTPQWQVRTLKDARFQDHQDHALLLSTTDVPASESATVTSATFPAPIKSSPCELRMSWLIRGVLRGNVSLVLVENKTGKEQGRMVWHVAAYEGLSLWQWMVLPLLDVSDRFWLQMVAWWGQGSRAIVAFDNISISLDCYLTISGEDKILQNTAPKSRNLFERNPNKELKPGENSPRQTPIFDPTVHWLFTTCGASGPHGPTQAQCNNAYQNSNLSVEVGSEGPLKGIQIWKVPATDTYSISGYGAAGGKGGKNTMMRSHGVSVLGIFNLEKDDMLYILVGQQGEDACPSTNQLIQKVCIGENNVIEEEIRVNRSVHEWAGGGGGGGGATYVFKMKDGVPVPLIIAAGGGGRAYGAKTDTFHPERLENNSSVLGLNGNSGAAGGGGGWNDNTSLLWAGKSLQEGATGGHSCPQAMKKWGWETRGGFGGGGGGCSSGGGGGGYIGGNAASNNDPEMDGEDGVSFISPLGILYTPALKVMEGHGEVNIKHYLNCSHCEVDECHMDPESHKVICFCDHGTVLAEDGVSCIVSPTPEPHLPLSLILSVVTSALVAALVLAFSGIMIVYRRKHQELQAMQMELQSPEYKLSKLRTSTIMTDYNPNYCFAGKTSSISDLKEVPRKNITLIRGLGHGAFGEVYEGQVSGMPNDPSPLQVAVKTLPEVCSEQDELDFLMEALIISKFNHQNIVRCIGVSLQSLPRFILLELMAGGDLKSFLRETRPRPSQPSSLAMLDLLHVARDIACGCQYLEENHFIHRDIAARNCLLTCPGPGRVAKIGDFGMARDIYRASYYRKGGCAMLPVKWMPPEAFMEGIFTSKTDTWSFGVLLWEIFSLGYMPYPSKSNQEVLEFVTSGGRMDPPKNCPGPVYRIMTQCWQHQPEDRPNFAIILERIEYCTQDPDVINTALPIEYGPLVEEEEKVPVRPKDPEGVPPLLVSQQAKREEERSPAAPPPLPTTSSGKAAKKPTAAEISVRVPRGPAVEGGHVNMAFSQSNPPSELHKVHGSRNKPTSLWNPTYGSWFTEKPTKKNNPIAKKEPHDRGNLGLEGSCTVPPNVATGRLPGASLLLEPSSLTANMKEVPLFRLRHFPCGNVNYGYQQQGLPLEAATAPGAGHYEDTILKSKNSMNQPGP

CYP2C19, sequence (P33261 whole entry): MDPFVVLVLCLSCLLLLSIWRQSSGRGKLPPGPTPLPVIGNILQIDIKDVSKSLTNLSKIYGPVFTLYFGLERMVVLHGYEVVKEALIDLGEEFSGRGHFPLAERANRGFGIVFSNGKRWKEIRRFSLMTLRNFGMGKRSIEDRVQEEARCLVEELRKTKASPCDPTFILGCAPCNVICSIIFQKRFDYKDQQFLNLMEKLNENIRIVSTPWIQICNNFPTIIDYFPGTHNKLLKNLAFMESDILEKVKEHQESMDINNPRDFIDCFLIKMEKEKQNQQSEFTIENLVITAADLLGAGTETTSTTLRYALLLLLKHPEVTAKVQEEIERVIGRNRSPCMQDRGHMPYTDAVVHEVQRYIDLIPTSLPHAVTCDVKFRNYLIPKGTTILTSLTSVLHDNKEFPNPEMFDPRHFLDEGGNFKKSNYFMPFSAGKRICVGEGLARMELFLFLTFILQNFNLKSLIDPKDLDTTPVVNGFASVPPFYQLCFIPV
CYP2D6, sequence (P10635 whole entry, the tested form may be a part): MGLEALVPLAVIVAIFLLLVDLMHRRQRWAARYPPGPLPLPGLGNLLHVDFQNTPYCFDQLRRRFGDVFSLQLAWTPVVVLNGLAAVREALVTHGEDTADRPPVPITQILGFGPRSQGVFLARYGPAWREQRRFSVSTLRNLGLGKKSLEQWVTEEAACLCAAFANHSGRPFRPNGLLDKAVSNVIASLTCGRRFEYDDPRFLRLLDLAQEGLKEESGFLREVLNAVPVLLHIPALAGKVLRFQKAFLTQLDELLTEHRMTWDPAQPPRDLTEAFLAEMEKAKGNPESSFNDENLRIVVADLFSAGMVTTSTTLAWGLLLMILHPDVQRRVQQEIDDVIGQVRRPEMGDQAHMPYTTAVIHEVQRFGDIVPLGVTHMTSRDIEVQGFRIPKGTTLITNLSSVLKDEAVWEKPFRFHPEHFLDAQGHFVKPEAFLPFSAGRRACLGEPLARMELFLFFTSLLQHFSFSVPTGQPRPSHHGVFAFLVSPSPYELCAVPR
CYP2C9, sequence (P11712 whole entry): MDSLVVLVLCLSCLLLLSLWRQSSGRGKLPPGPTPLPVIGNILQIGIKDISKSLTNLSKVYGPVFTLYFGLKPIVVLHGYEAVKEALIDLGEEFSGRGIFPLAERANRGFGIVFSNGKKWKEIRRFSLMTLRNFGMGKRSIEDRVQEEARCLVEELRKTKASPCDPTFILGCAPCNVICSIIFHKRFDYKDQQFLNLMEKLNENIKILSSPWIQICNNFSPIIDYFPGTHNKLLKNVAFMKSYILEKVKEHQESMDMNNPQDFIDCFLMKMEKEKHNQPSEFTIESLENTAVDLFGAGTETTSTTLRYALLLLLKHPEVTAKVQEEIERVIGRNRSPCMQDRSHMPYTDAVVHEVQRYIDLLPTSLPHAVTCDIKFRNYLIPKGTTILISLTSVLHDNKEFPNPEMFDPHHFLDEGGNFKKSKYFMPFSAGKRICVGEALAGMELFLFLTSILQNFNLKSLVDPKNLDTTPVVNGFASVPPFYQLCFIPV
CYP3A4, sequence (P08684 whole entry): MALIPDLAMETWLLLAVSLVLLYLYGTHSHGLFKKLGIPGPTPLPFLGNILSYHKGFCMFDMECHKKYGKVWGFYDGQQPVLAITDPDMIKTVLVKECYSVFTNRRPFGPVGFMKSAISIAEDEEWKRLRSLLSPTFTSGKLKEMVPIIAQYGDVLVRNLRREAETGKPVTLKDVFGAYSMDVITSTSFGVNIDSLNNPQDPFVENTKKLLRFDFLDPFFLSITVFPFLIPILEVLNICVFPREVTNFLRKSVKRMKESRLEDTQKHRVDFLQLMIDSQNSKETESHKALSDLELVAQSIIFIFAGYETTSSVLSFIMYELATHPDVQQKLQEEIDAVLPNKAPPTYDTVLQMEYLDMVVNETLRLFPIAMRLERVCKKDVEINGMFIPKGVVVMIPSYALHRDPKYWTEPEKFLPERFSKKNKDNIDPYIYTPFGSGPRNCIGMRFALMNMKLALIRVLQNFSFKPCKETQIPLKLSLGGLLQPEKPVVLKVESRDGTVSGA

EC50 (BaF3) | remaining at 0.5 h, 1 µM [1] | remaining at 0.5 h, 1 µM [2] | remaining at 0.5 h, 1 µM [3] | remaining at 0.5 h, 1 µM [4] | Activity at […], 10 µM (CYP1A2) | Activity at […], 10 µM (CYP3A4) | Activity at […], 10 µM (CYP2C9) | Activity at […], 10 µM (CYP2C19) | Activity at […], 10 µM (CYP2D6) | IC50 [5] | Compound
> 5 µM | 10% | 50% | 6% | 5% | 82% | 56% | 88% | 85% | 79% |  | C=CC(=O)Nc1cc(Nc2nccc(Nc3ccccc3S(=O)(=O)N(C)C)n2)c(OC)cc1N(C)CCN(C)C
> 5 µM | 5% | 48% | 22% | 8% | 80% | 40% | 90% | 87% | 67% |  | C=CC(=O)Nc1cc(Nc2nccc(Nc3ccccc3S(=O)(=O)C(C)C)n2)c(OC)cc1N(C)CCN(C)C
 | 9% | 33% | 7% | 10% | > 100% | 71% | 88% | 91% | > 100% |  | C=CC(=O)Nc1cc(Nc2ncc(F)c(Nc3ccccc3S(=O)(=O)N(C)C)n2)c(OC)cc1N(C)CCN(C)C
 | 13% | 35% | 12% | 12% | 79% | 54% | 85% | 67% | 93% |  | C=CC(=O)Nc1cc(Nc2ncc(I)c(Nc3ccccc3S(=O)(=O)N(C)C)n2)c(OC)cc1N(C)CCN(C)C
> 5 µM | 65% | 93% | 81% | 57% | 91% | 88% | > 100% | 99% | 80% |  | C=CC(=O)Nc1cc(Nc2ncc(I)c(Nc3ccccc3P(C)(C)=O)n2)c(OC)cc1N(C)CCN(C)C
 | 11% | 31% | 13% | 23% | 87% | 39% | 59% | 75% | 88% |  | C=CC(=O)Nc1cc(Nc2ncc(Cl)c(Nc3ccccc3S(=O)(=O)N(C)C)n2)c(OC)cc1N(C)CCN(C)C
> 5 µM |  |  |  |  |  |  |  |  |  | 0.99 µM | C=CC(=O)Nc1cccc(Oc2nc(Nc3ccc(N4CCN(C)CC4)cc3OC)ncc2Cl)c1
> 5 µM | 26% | 27% | 11% | 15% | 91% | 51% | 94% | 93% | 95% |  | C=CC(=O)Nc1cc(Nc2ncc(F)c(Nc3ccccc3S(=O)(=O)C(C)C)n2)c(OC)cc1N(C)CCN(C)C
> 5 µM | 14% | 19% | 14% | 10% | 81% | 47% | 88% | 86% | 82% |  | C=CC(=O)Nc1cc(Nc2ncc(I)c(Nc3ccccc3S(=O)(=O)C(C)C)n2)c(OC)cc1N(C)CCN(C)C
> 5 µM |  |  |  |  |  |  |  |  |  |  | Cc1cc(Nc2ncc(Cl)c(Nc3ccccc3S(=O)(=O)C(C)C)n2)c(OC(C)C)cc1C1CCNCC1 [CERITINIB]
> 5 µM | 84% | 87% | 87% | 80% | > 100% | > 100% | > 100% | > 100% | > 100% |  | C=CC(=O)Nc1cc(Nc2ncc(F)c(Nc3ccccc3P(C)(C)=O)n2)c(OC)cc1N(C)CCN(C)C
> 5 µM | 61% | 77% | 76% | 66% | 93% | 91% | > 100% | 98% | 85% |  | C=CC(=O)Nc1cc(Nc2ncc(Cl)c(Nc3ccccc3P(C)(C)=O)n2)c(OC)cc1N(C)CCN(C)C
> 5 µM | 70% | 73% | 78% | 76% | 84% | 89% | 90% | > 100% | 87% | 0.695 µM | C=CC(=O)Nc1cc(Nc2nccc(Nc3ccccc3P(C)(C)=O)n2)c(OC)cc1N(C)CCN(C)C

Compound | EC50 (BaF3) | remaining at 0.5 h, 1 µM [1] | remaining at 0.5 h, 1 µM [2] | remaining at 0.5 h, 1 µM [3] | remaining at 0.5 h, 1 µM [4] | Activity at […], 10 µM (CYP1A2) | Activity at […], 10 µM (CYP3A4) | Activity at […], 10 µM (CYP2C9) | Activity at […], 10 µM (CYP2C19) | Activity at […], 10 µM (CYP2D6) | IC50 [5]
C=CC(=O)Nc1cc(Nc2nccc(-c3cn(C)c4ccccc34)n2)c(OC)cc1N(C)CCN(C)C [OSIMERTINIB] | > 5 µM |  |  |  |  |  |  |  |  |  | 0.177 µM
